Assay results from PMC3947005 (Cancer research, 2013).

Legend:
[1] = tested on: pERK in sMPNST cells; experiment: Phospho-ERK Western blot; assay type: cell-based, mouse; details: 10 µM for 30 minutes
Method in brief: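 Mouse sMPNST cells treated with test compound at 10 µM for 30 min, then trypsinized and lysed in RIPA buffer. Lysates run on 5–20% SDS-PAGE gels and immunoblotted for phospho-ERK and total ERK, with αTubulin or GAPDH as loading reference.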

[2] = tested on: sMPNST cells; experiment: CellTiter-Glo ATP luminescence assay, dose response; assay type: cell-based, mouse; details: rapamycin alone
[3] = tested on: pS6 in sMPNST cells; experiment: pS6 Western blot; assay type: cell-based, mouse; details: 0.05 µM (50 nM) for 30 or 60 min
Method in brief: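 Mouse sMPNST cells exposed to test compound at 0.05 µM (50 nM) for 30 or 60 min. Cells collected, trypsinized and lysed in RIPA buffer. Lysates resolved on 5–20% SDS-PAGE gels and probed for phospho-S6.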

[4] = tested on: MPNSTs from the cis-Nf1+/-;p53+/- mouse model; details: ref [7], [44]; cited from earlier work
[5] = tested on: pAKT in sMPNST cells; experiment: Phospho-AKT Western blot; assay type: cell-based, mouse; details: 20 µM for 30 or 60 minutes
Method in brief: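 Mouse sMPNST cells exposed to a PI3K-inhibitor test compound at 20 µM for 30 or 60 min. Cells collected, trypsinized and lysed in RIPA buffer. Lysates resolved on 5–20% SDS-PAGE gels and immunoblotted for phospho-AKT and total AKT, with αTubulin or GAPDH as loading reference.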

**Q.** With `N#CC(=C(/N)Sc1ccccc1N)/C(C#N)=C(/N)Sc1ccccc1N` [U0126] as the compound, how does the Phospho-ERK inhibition [1] read?
**A.** verified by Western blotting

**Q.** With `CO[C@H]1C[C@@H]2CC[C@@H](C)[C@@](O)(O2)C(=O)C(=O)N2CCCC[C@H]2C(=O)O[C@H]([C@H](C)C[C@@H]2CC[C@@H](O)[C@H](OC)C2)CC(=O)[C@H](C)/C=C(\C)[C@@H](O)[C@@H](OC)C(=O)[C@H](C)C[C@H](C)/C=C/C=C/C=C/1C` [rapamycin] as the compound, how does the “sMPNST cellular growth response” value [2] read?
**A.** relatively resistant

**Q.** And the pS6 levels [3]?
**A.** decreased pS6 levels

**Q.** And the “inhibition of MPNSTs” value [4]?
**A.** inhibit MPNSTs

**Q.** For `c1cc(CN2CCCNCCNCCCNCC2)ccc1CN1CCCNCCNCCCNCC1` [AMD3100], which “inhibition of MPNSTs” value [4] is on record?
**A.** inhibit MPNSTs

**Q.** With `O=c1cc(N2CCOCC2)oc2c(-c3ccccc3)cccc12` [LY294002] as the compound, how does the pAKT inhibition [5] read?
**A.** effective pAKT inhibition
